# Laboratory results reported in the RNAGym collection of RNA variant scans (doi:10.1126/science.aae0568).
# This sample holds only a part of the variants without activity.
# B1: tRNA (parent)
# chain: GUUCCGUUGGCGUAAUGGUAACGCGUCUCCCUCCUAAGGAGAAGACUGCGGGUUCGAGUCCCGUACGGAACG
# Variants of: B1
# Assay: yeast fitness relative to wild type (ratio to wild type); higher = fitter; tRNA-Arg(CCU), competitive growth, 37 C, YPD
# Outline: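 Start and end populations of a pooled competition were compared by 100-nucleotide paired-end sequencing of gene amplicons. The Saccharomyces cerevisiae strains carried tRNA-Arg(CCU) gene variants at the native genomic locus, synthesised with a 3% per-site mutation rate at 69 sites, and competed in YPD at 37°C for 24 hours in six parallel replicates. Darwinian fitness relative to wild type was based on the change in genotype frequencies. Genotypes required ≥ 100 starting reads, and estimates < 0.5 were set to 0.5.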
row,Variant,yeast fitness
1,GUUCCGUUGGCGUAUUGGUAACGCGUCUCCCUGCUAAGGAGACUACUGCGGGUUCGAGUCCCGUACGGAACG [A15U C33G A43C G44U],≤ 0.5
2,GUUCCGUUGGCGUAAAGGUGACGCGUUUACCUCCUAAGGACAAGACUGCGGGUUCGAGUCCCAUACGGAACG [U16A A20G C27U C29A G41C G63A],≤ 0.5
3,GUUCCGUUGGCGUAUUGGGAACGCGUCUCCCUCCUAAGGAGAAGACUGCGGGUUCGAGUCCCGUACGGAACG [A15U U19G],0.631
4,GUUCCGUUGGCGUAAAGGUCACGCGUCUCCCUCCUAAGGAGAAGACUGCGGGUUCGAGUCCCGUACGGAACG [U16A A20C],1.02
5,GUUCCGUUGGCGUAAAGGUAACGCGUCUCCCUCCUAAGGAGAAGCCUGCGGGUUCGAGUCCCGUACGGAACG [U16A A45C],0.994
6,GUUCCGUUGGCGUAUUGGUAACGCGUCUUCCUUCUAAGGAGAAGACUGCGGGUUCGAGUCCCGUACGGAACG [A15U C29U C33U],≤ 0.5
7,GUUCCGUUGGCGUAUCGGUAACGCGUCUCCCUCCUAAGGUGAAGACUGCGGGUUCGAGACCCGUACGGACCG [A15U U16C A40U U59A A70C],≤ 0.5
8,GUUCCGUUGGCGUAUUGGAGACGCGUCUCCCUCCUAAGGUGAUGACUGCGGGUUCGAGUGCUGUGCGGAACG [A15U U19A A20G A40U A43U C60G C62U A65G],≤ 0.5
9,GUUCCGUUGGCGUAUUGGUAACGCCUCUCCCUCAUAAGGAGAAGACUGCGGGUUCGAGUCCCGUACGGAACG [A15U G25C C34A],0.941
10,GUUCCGUUGGCGUAAAGGUAACGCGUCUCCCUCCUAAGGAGCAGACUGCGGGUUCGAGUCCCGUACGGUACG [U16A A42C A69U],0.505
11,GUUCCGUUGGCGUAUUGCUAACGCGUCUCCCUCCUAAGGAGAAGACUGCGGGUUCGAGUCCCGUACGGAACG [A15U G18C],0.589
12,GUUCCGUUGGCGUAUUGGUAACGCGUCUCCCUGCUAAGGAGAAGACUGCGGGUUCGAGUCCCGUAUGGAACG [A15U C33G C66U],≤ 0.5
13,GUUCCGUUGGCGUAAAGGUAACGCGUCUCCCUCCUAGGGCGAAGACGGCGGGUUCGAGUCCCGUACGGAACG [U16A A37G A40C U47G],≤ 0.5
14,GUUCCGUUGGCGUAUUGGUAACGCGUCUCCUUCCUAAGGAGAAGAGUGCGGGUUCGAGUCCCGUGCGGAUCG [A15U C31U C46G A65G A70U],≤ 0.5
15,GUUCCGUUGGCGUAUUGAUAACGCGUCUCCCUGCUAAGGAGCAGACUGCGGGUUCGAGUCCCGUACGGAACG [A15U G18A C33G A42C],≤ 0.5
16,GUUCCGUUGGCGUAUUGGUAACGCGUCUCCCACCUAAGGAGAAGACUGCAAGUUCCAGUCGCGUACGGAACG [A15U U32A G50A G51A G56C C61G],0.538
17,GUUCCGUUGGCGUAAAGGUAACGCGUCUCCCUCCUAAGGUGAAGACUGCGGGUUCGAGUCCCGUACGGAACG [U16A A40U],1
18,GUUCCGUUGGCGUAUUGGUAACGCGUCUCCCUCCUAAGCAGAAGACCGCGGGUUCGAGUCCCGUACGGAACG [A15U G39C U47C],≤ 0.5
19,GUUCCGUUGGCGUAUUGGUAACGCGUCGCCCUUCUAAGGAGAAGACUGCGGGUUCGAGUCCCGUACGGAACG [A15U U28G C33U],≤ 0.5

row,Variant,yeast fitness
1,GUUCCGUUGGCGUAUUGGUAACGCAUCUCCCUCCUAAGGAGAAGACUGCGGGUUCGAGUCCCGUACGGAACG [A15U G25A],1
2,GUUCCGUUGGCGUAUUGGUAACGCGUCUCCCUCCUAAGGAGAAGACUGCGGGUUCGAGUCCCGUAUGGACCG [A15U C66U A70C],0.566
3,GUUCCGUUGGCGUAUUGGUAACGCGUCUCCCUCCUAAGGAGAAGACUGCGGGUUCGAGUCCCCUAGGGAACG [A15U G63C C66G],≤ 0.5
4,GUUCCGUUGGCGUAUUGGUAACGCGUCUCCUUCCUAAGGAGAAGACUGCGGGUUCGAGUCCCGUACGGAGCG [A15U C31U A70G],0.629
5,GUUCCGUUGGCGUAAAGGUAACGCGUCUCCCUCCUAUGGAGAAGACUGCGGGUUGCAGUCCCGUACGGAACG [U16A A37U C55G G56C],≤ 0.5
6,GUUCCGUUGGCGUAUUGGUAACGCGUCUCCCUGCUAAGGAGAAGACUGAGGGUUCGAGUGCCGUACGGAACG [A15U C33G C49A C60G],≤ 0.5
7,GUUCCGUUGGCGUAUUGGUAACGCGUCUCCCUCCUAACAAGACGACUGCGGGUUCGAGAUCCGUACGGAACG [A15U G38C G39A A43C U59A C60U],≤ 0.5
8,GUUCCGUUGGCGUAAAGGUAACGCGUCUCCCUCCUAAGGAGUAGACUGCGGGUUCGAGUCCCGUACGGAACG [U16A A42U],0.907
9,GUUCCGUUGGCGUAAAGGUAACGCGUCUCCCUCCUAGGAAGAAGACUGAAGGUUCGAGUCCCGUACGCAACG [U16A A37G G39A C49A G50A G68C],0.531
10,GUUCCGUUGGCGUAUUCGUAACGCGUCUCCCUCCUAAGGAGAAGUCUGGGGGUUUGAGUCCCGUACGGAUCG [A15U G17C A45U C49G C55U A70U],≤ 0.5
11,GUUCCGUUGGCGUAUUGCUAACGCGUCUCCCUCGUAAGGAGGAGACUGCGGCUUCGAGUCCCGUACGGAACG [A15U G18C C34G A42G G52C],0.575
12,GUUCCGUUGGCGUAUUGGUAACGCAUCUCCCUGCUAAGGAGAAGACUGCGGGUUCGAGUCCGGUACGGAACG [A15U G25A C33G C62G],≤ 0.5
13,GUUCCGUUGGCGUAAAGGUAACGCGUCUCCCUCCUACGGAGAAGACUCCGGGUUCGAGUCCCGUACGGAACG [U16A A37C G48C],0.546
14,GUUCCGUUGGCGUAUUGGUAACGCGUCUCCCUCUUAAGGAGAAGACUGCGGGUUCGUGUUCCGUACGGAACG [A15U C34U A57U C60U],0.725
15,GUUCCGUUGGCGUAUUGGUAACGCGUCUCCCUCCUAAGGAGAAGACCGGGGGUUUGAGUCCCGUUCGGAACG [A15U U47C C49G C55U A65U],0.531
16,GUUCCGUUGGCGUAUUAGUAACGCGUCUCCCUCCUAAGGAGAAGAUUGCGGGUUCGAGUCCUGUACGGAACG [A15U G17A C46U C62U],0.865
17,GUUCCGUUGGCGUAUUGGUAACGCGUCUUCCUCCUAAGGAGAAGACUGCGGGUUCGAGUCCCGUACGGAACG [A15U C29U],0.749
18,GUUCCGUUGGCGUAUUGGUAACGCGUCUCCCUCCUAAGGAGAAGAAUGCGGGUUCGAGUCGCGUACGGGACG [A15U C46A C61G A69G],≤ 0.5
